Laboratory results: ChEMBL document CHEMBL1138764, “Resistance-modifying agents. 11.(1) Pyrimido[5,4-d]pyrimidine modulators of antitumor drug activity. Synthesis and structure-activity relationships for nucleoside transport inhibition and binding to alpha1-acid glycoprotein” (J Med Chem, 2004)
“And” between values parts separate entries of the source, which are not always exact repeats. Equal values may be shown once. The source made the active and inactive calls. No cut-off for these calls is given here.

Assays:
[1] = test system: L1210; assay: Tested for the reduction in inhibition of [3H]thymidine uptake in L1210 cells in the presence of 5 mg/mL human AGP; format: functional, Mus musculus
Method in brief: (§1)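 Rapid-mixing, inhibitor-stop ³H-thymidine uptake into L1210 leukaemia cells run with 5 mg/mL human AGP present. Values are mean ± SD of three or more separate determinations. Significance of the difference from inhibition without AGP is taken at p ≤ 0.05.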

[2] = test system: L1210; assay: Inhibition of [3H]thymidine uptake in L1210 cells; format: functional, cell-based; details: Mus musculus
Method in brief: (§2)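 ³H-thymidine uptake into L1210 leukaemia cells measured by a modified rapid-mixing technique with inhibitor-stop. Values are mean ± SD of three or more separate determinations. IC50 is interpolated from concentration–inhibition curves.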

[3] = test system: L1210; assay: Inhibition of [3H]thymidine uptake in L1210 cells at 10 uM; format: functional; details: Mus musculus; method in brief: as §2
[4] = test system: L1210; assay: Inhibition of [3H]thymidine uptake in L1210 cells at 1 uM; format: functional; details: Mus musculus; method in brief: as §2
[5] = test system: L1210; assay: Inhibition of [3H]thymidine uptake in L1210 cells in the presence of 5 mg/mL human AGP at 1 uM; format: functional, Mus musculus; method in brief: as §1
[6] = test system: L1210; assay: Compound was tested for the inhibition of [3H]thymidine uptake in L1210 cells at 0.1 uM; format: functional; details: Mus musculus; method in brief: as §2
[7] = test system: L1210; assay: Compound was tested for the inhibition of [3H]thymidine uptake in L1210 cells at 100 uM; format: functional; details: Mus musculus; method in brief: as §2

SMILES	IC50 [2]	Reduction [1]	inhibition at 10 µM [3]	inhibition at 1 µM [4]	other results
OCCCOc1nc(N2CCCCC2)c2nc(OCCCO)nc(N3CCCCC3)c2n1			76%	35%	
CC(C)Oc1nc(N2CCCCC2)c2nc(OC(C)C)nc(N3CCCCC3)c2n1			23%		
COC[C@H](COc1nc(N2CCCCC2)c2nc(OC[C@H](COC)OC)nc(N3CCCCC3)c2n1)OC			100%		
COCCOc1nc(N(Cc2ccccc2)Cc2ccccc2)c2nc(OCCOC)nc(N(Cc3ccccc3)Cc3ccccc3)c2n1			15%	9%	
c1ccc(CNc2ncnc3c(NCc4ccccc4)ncnc23)cc1			40%		
COc1ccc(CNc2nc(NCC(C)O)nc3c(NCc4ccc(OC)c(OC)c4)nc(NCC(C)O)nc23)cc1OC (centres undefined)	400 nM	12%		83%	Inhibition [5]: 73%; inhibition at 0.1 µM [6]: 38%
CCC(C)COc1nc(N2CCCCC2)c2nc(OCC(C)CC)nc(N3CCCCC3)c2n1 (centres undefined)					inhibition [3]: inactive
COc1ccc(CNc2nc(OCCO)nc3c(NCc4ccc(OC)c(OC)c4)nc(OCCO)nc23)cc1OC		46%		56%	Inhibition [5]: 30%
COCCN(CCOC)c1nc(N2CCCCC2)c2nc(N(CCOC)CCOC)nc(N3CCCCC3)c2n1	2070 nM	50%	86%	29%	
CCCOc1nc(N2CCCCC2)c2nc(OCCC)nc(N3CCCCC3)c2n1	52000 nM		37%		inhibition at 100 µM [7]: 60%
OCC(O)COc1nc(N2CCCCC2)c2nc(OC[C@H](O)CO)nc(N3CCCCC3)c2n1 (some centres undefined)			32%		inhibition at 100 µM [7]: 87%
COc1ccc(CN(C)c2nc(NCC(C)O)nc3c(N(C)Cc4ccc(OC)c(OC)c4)nc(NCC(C)O)nc23)cc1OC (centres undefined)		22%		73%	Inhibition [5]: 57%
OCCN(CCO)c1nc(NCc2ccc3c(c2)OCO3)c2nc(N(CCO)CCO)nc(NCc3ccc4c(c3)OCO4)c2n1		36%		73%	Inhibition [5]: 47%
Clc1nc(NCc2ccccc2)c2nc(Cl)nc(NCc3ccccc3)c2n1					inhibition [7]: inactive
OCCN(CCO)c1nc(NCc2ccc(C(F)(F)F)cc2)c2nc(N(CCO)CCO)nc(NCc3ccc(C(F)(F)F)cc3)c2n1			60%	32%	
CCCOc1nc(N(C)Cc2ccccc2)c2nc(OCCC)nc(N(C)Cc3ccccc3)c2n1			8%		
CCN(CC)c1nc(N2CCCCC2)c2nc(N(CC)CC)nc(N3CCCCC3)c2n1					inhibition [3]: inactive
OCCN(CCO)c1nc(NCc2ccc(Cl)cc2)c2nc(N(CCO)CCO)nc(NCc3ccc(Cl)cc3)c2n1	1100 nM		92%	53%	
COc1ccc(CNc2nc(OC[C@@H](C)O)nc3c(NCc4ccc(OC)cc4)nc(OC[C@H](C)O)nc23)cc1				68%	
C[C@H](O)COc1nc(N(C)Cc2ccccc2)c2nc(OC[C@@H](C)O)nc(N(C)Cc3ccccc3)c2n1		84%		55%	Inhibition [5]: 9%
COc1ccc(CNc2nc(OCCCO)nc3c(NCc4ccc(OC)c(OC)c4)nc(OCCCO)nc23)cc1OC		34%		71%	Inhibition [5]: 47%
COc1ccc(CNc2nc(N(CCO)CCO)nc3c(NCc4ccc(OC)c(OC)c4)nc(N(CCO)CCO)nc23)cc1OC	270 nM	25%	98%	73%	Inhibition [5]: 53%
Clc1nc(Cl)c2nc(Cl)nc(Cl)c2n1					inhibition [7]: inactive
COCC(C)Oc1nc(N2CCCCC2)c2nc(OC(C)COC)nc(N3CCCCC3)c2n1 (centres undefined)			62%		inhibition at 100 µM [7]: 96%
OCCN(CCO)c1nc(N2CCCCC2)nc2c(N(CCO)CCO)nc(N3CCCCC3)nc12			74%	34%	
CN(Cc1ccccc1)c1nc(OCCO)nc2c(N(C)Cc3ccccc3)nc(OCCO)nc12	800 nM	55%	87%	49%	Inhibition [5]: 22%
COc1ccc(CN(C)c2nc(OCCCO)nc3c(N(C)Cc4ccc(OC)c(OC)c4)nc(OCCCO)nc23)cc1OC	750 nM			54%	
COc1ccc(CN(C)c2nc(NCC(C)O)nc3c(N(C)Cc4ccc(OC)cc4)nc(NCC(C)O)nc23)cc1 (centres undefined)		86%		39%	Inhibition [5]: 5%
COc1ccc(CN(C)c2nc(NCCO)nc3c(N(C)Cc4ccc(OC)c(OC)c4)nc(NCCO)nc23)cc1OC			84%	57%	
c1nc(N2CCCCC2)c2ncnc(N3CCCCC3)c2n1					inhibition [7]: inactive

Continued, in another order:

IC50 [2]	SMILES	Reduction [1]	inhibition at 10 µM [3]	inhibition at 1 µM [4]	other results
340 nM	OCCN(CCO)c1nc(N2CCCCC2)c2nc(N(CCO)CCO)nc(N3CCCCC3)c2n1 [DIPYRIDAMOLE]	87% and 96%			
460 nM	COc1ccc(CNc2nc(OCCCO)nc3c(NCc4ccc(OC)cc4)nc(OCCCO)nc23)cc1	21%		63%	
930 nM	COc1ccc(CNc2nc(NCCO)nc3c(NCc4ccc(OC)cc4)nc(NCCO)nc23)cc1	40%		56%	Inhibition [5]: 35%; inhibition at 0.1 µM [6]: 10%
250 nM	COc1ccc(CNc2nc(N(CCO)CCO)nc3c(NCc4ccc(OC)cc4)nc(N(CCO)CCO)nc23)cc1	29%	96%	65%	
6300 nM	OCCOc1nc(N2CCCCC2)c2nc(OCCO)nc(N3CCCCC3)c2n1			13%	
220 nM	COc1ccc(CN(C)c2nc(OCCCO)nc3c(N(C)Cc4ccc(OC)cc4)nc(OCCCO)nc23)cc1	59%		78%	Inhibition [5]: 32%; inhibition at 0.1 µM [6]: 38%
500 nM	COc1ccc(CNc2nc(NCCO)nc3c(NCc4ccc(OC)c(OC)c4)nc(NCCO)nc23)cc1OC	23%		62%	Inhibition [5]: 44%; inhibition at 0.1 µM [6]: 29%
3000 nM	CC(O)CNc1nc(NCc2ccccc2)c2nc(NCC(C)O)nc(NCc3ccccc3)c2n1 (centres undefined)		84%	33%	
1400 nM	CN(Cc1ccccc1)c1nc(OCCCO)nc2c(N(C)Cc3ccccc3)nc(OCCCO)nc12		77%	52%	
700 nM	CC(O)CNc1nc(N(C)Cc2ccccc2)c2nc(NCC(C)O)nc(N(C)Cc3ccccc3)c2n1 (centres undefined)	77%		56%	Inhibition [5]: 12%; inhibition at 0.1 µM [6]: 24%
900 nM	C[C@H](O)COc1nc(N2CCCCC2)c2nc(OC[C@@H](C)O)nc(N3CCCCC3)c2n1	55%	92%	47%	Inhibition [5]: 20%
3800 nM	COCCOc1nc(N(C)Cc2ccccc2)c2nc(OCCOC)nc(N(C)Cc3ccccc3)c2n1		68%	17%	
2400 nM	COCCOc1nc(NCc2ccccc2)c2nc(OCCOC)nc(NCc3ccccc3)c2n1		78%	31%	
720 nM	OCCN(CCO)c1nc(N2CCc3ccccc3C2)c2nc(N(CCO)CCO)nc(N3CCc4ccccc4C3)c2n1	31%	100%	72%	
750 nM	OCCNc1nc(NCc2ccccc2)c2nc(NCCO)nc(NCc3ccccc3)c2n1			46%	
2600 nM	OCCN(CCO)c1nc(N2CCCC(O)C2)c2nc(N(CCO)CCO)nc(N3CCCC(O)C3)c2n1 (centres undefined)		50%	28%	
4600 nM	COCCOc1nc(N2CCCCC2)c2nc(OCCOC)nc(N3CCCCC3)c2n1		63%	20%	
